Hits are enriched below; roughly 0.92% of the tested compounds scored in any of these assays.
Glyco luc inh: blocks N-linked glycosylation in D54 reporter cells | D54 ERlucT glycosylation luciferase reporter, 24 h; percent of 100 nM tunicamycin response | reporter increase, % at 12.5 µM | actives 0.23% (n = 360,000);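 active = mean luciferase reporter signal, scaled so untreated is 0 and the glycosylation-blocking control 100, at or above a set limit in every replicate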;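 also: luciferase carries N-glycosylation sites so blocking glycosylation raises the light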
FN deposit inh: fibronectin deposition inhibition. actives 0.086% (n = 350,000). AH1F fibroblasts, Alexa488-fibronectin deposition fluorescence, overnight. inhibition, % at 12.6 µM;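 active = mean inhibition across replicates of 30% or more, regardless of how many single replicates reach that level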
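Test system: AH1F fibroblast monolayer depositing Alexa488-labelled fibronectin into matrix. Input: 10000 cells per well. Technique: fluorescence, ex 485 nm, em 525 nm. Buffer or medium: DMEM plus 2% serum, read in PBS. Timing: 1 h cell adhesion before compound, then overnight fibronectin incubation. Compound: single dose, pinned. Read-out basis: inhibition from reduced deposited-fibronectin fluorescence.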
AF4-AF9 inh: inhibitors of human MLL-AF4/AF9 interaction | AlphaScreen, biotin-AF4 peptide binding to FLAG-AF9 | inhibition, % at 10 µM | actives 0.47% (n = 350,000) | AID 651704;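 active = every replicate reaching a set inhibition limit, whatever the replicate mean, cut at about 25% in these data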
RAD52 inh: RAD52 (human) annealing inhibition. P43351. recombinant RAD52 DNA annealing, FRET fluorescence. inhibition, % at 18.7 µM. actives 0.46% (n = 360,000). AID 651710;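 active = every replicate showing at least 50% inhibition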
Target sequence (P43351 whole entry, looked up): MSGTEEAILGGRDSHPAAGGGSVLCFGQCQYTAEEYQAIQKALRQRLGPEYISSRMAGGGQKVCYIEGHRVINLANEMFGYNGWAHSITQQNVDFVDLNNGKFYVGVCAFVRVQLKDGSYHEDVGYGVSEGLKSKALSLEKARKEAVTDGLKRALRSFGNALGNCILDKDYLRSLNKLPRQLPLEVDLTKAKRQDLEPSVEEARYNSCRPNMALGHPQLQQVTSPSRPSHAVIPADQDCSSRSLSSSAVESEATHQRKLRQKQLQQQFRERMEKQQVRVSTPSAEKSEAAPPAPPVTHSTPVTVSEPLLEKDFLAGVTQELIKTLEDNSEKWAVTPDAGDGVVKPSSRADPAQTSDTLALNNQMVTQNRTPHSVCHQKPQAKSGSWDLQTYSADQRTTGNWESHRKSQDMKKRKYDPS
RAD54 branch: inhibitors of human RAD54 branch migration. Q92698. RAD54 Holliday junction branch migration, FAM/BHQ fluorescence. inhibition, % at 10.4 µM. actives 0.14% (n = 360,000);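 active = mean normalized replicate activity at least 40 and at least half of replicates scoring 40 or more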;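 also: inhibitors cause a drop in the FAM fluorescence signal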
A number is an active result; ! = a repeat was not active.

How did CN1CCN(C(=S)c2cn(Cc3ccc(F)cc3)c3ccccc23)CC1 do in these assays?
Glyco luc inh: inactive; FN deposit inh: inactive; AF4-AF9 inh: 31.0; RAD52 inh: inactive

Results for C/C=C/c1ccccc1[C@H]1[C@@H](CO)N(C(=O)CN2CCOCC2)[C@H]1C#N ?
FN deposit inh: inactive; AF4-AF9 inh: inactive; RAD52 inh: inactive

Results for C[C@H]1CCCCO[C@H](CN(C)Cc2ccc(C(=O)O)cc2)[C@@H](C)CN([C@@H](C)CO)C(=O)c2cc(NC(=O)c3ccncc3)ccc2O1 ?
AF4-AF9 inh: inactive; RAD52 inh: 102; RAD54 branch: inactive

How did CN1CCCCN2[C@@H](CO)[C@H](c3ccc(C#Cc4ccccc4F)cc3)[C@@H]2C1 do in these assays?
AF4-AF9 inh: inactive; RAD52 inh: inactive; RAD54 branch: inactive

How did O=C(Nc1ccc(Cl)cc1)N1CCN(c2ccc3nnc(-c4ccc(F)cc4)n3n2)CC1 do in these assays?
Glyco luc inh: 100; FN deposit inh: inactive; RAD54 branch: inactive

What do the screens show for `COc1cccc(S(=O)(=O)N2C[C@@H]3N[C@H](C2)C3c2ccc(/C=C/c3ccccc3)cc2)c1` (some centres undefined)?
FN deposit inh: inactive; AF4-AF9 inh: inactive; RAD52 inh: 58!

Results for COc1ccc(Nc2ccc(Cl)nn2)cc1 ?
Glyco luc inh: inactive; FN deposit inh: inactive; AF4-AF9 inh: 43; RAD52 inh: inactive; RAD54 branch: inactive

How did CN(C)CC(=O)Nc1ccc2c(c1)[C@@H]1C[C@H](CC(=O)NCCN3CCCCC3)O[C@@H](CO)[C@@H]1O2 do in these assays?
AF4-AF9 inh: inactive; RAD52 inh: inactive; RAD54 branch: inactive

How did Cc1nn(-c2ccccc2)c(Cl)c1/C=N/Nc1nc2ccccc2[nH]1 do in these assays?
Glyco luc inh: 66; FN deposit inh: inactive; AF4-AF9 inh: inactive; RAD52 inh: inactive

Results for O=C(C[C@@H]1C=C[C@H](NC(=O)C2CCC2)[C@H](CO)O1)NC1CCC1 ?
AF4-AF9 inh: inactive; RAD52 inh: inactive; RAD54 branch: inactive

Results for CCn1c2ccccc2c2nc3cc(OC)c(OC)cc3nc21 ?
Glyco luc inh: inactive; FN deposit inh: 35; RAD54 branch: inactive

What do the screens show for `C[C@H]1CCCCO[C@H](CN(C)Cc2ccc3c(c2)OCO3)[C@@H](C)CN([C@@H](C)CO)C(=O)c2cc(NC(=O)Nc3ccc4c(c3)OCO4)ccc2O1`?
FN deposit inh: inactive; AF4-AF9 inh: 29; RAD52 inh: inactive; RAD54 branch: inactive

How did C[C@H]1CN(C)C(=O)c2cc(N)ccc2O[C@@H]1CN(C)C do in these assays?
FN deposit inh: inactive

What do the screens show for `Cn1cnc(S(=O)(=O)N2CC[C@H]3[C@H](CO)Nc4ccc(-c5cccc(F)c5)cc4[C@H]32)c1`?
FN deposit inh: inactive; AF4-AF9 inh: inactive; RAD52 inh: inactive; RAD54 branch: inactive

What do the screens show for `Cc1ccc(-c2ccc3c(c2)O[C@@H](CN(C)C(=O)CN(C)C)[C@@H](C)CN([C@H](C)CO)S3(=O)=O)cc1`?
AF4-AF9 inh: inactive; RAD52 inh: 58; RAD54 branch: inactive

What do the screens show for `COc1ccc2c3c(n(C)c2c1)[C@H](CO)N(C(=O)c1cnccn1)CC31CN(C(=O)c2cnccn2)C1`?
AF4-AF9 inh: inactive; RAD52 inh: inactive

What do the screens show for `CO[C@@H]1CN(C)C(=O)c2ccc(NC(C)=O)cc2OC[C@@H](C)N(C(=O)c2ccccc2)C[C@@H]1C`?
FN deposit inh: inactive; AF4-AF9 inh: inactive; RAD52 inh: inactive

How did Cn1c(=O)n(C)c2cc(NC(=O)CCl)ccc21 do in these assays?
Glyco luc inh: 82.3; FN deposit inh: inactive

How did CCN1CCN(c2nc3c(c(=O)[nH]c(=O)n3C)n2CCCc2ccccc2)CC1 do in these assays?
Glyco luc inh: inactive; FN deposit inh: inactive; AF4-AF9 inh: inactive; RAD52 inh: inactive; RAD54 branch: inactive

How did C[C@@H]1CN([C@@H](C)CO)C(=O)c2cc(C3=CCCC3)cnc2O[C@H]1CN(C)C(=O)C1CCOCC1 do in these assays?
AF4-AF9 inh: inactive; RAD52 inh: inactive; RAD54 branch: inactive

What do the screens show for `C[C@@H]1CN([C@@H](C)CO)S(=O)(=O)c2ccc(C#Cc3ccc(F)cc3)cc2O[C@H]1CN(C)C(=O)CN(C)C`?
FN deposit inh: inactive; AF4-AF9 inh: inactive; RAD52 inh: 55; RAD54 branch: inactive

Results for COc1ccccc1/C=C/C=N/NC(=O)Cc1cccn1C ?
Glyco luc inh: inactive; FN deposit inh: inactive; AF4-AF9 inh: 56; RAD52 inh: inactive

Results for CN(C)CCCNC(=O)/C(=C/c1ccc(-c2ccc([N+](=O)[O-])cc2)o1)NC(=O)c1ccccc1 ?
Glyco luc inh: inactive; FN deposit inh: inactive; AF4-AF9 inh: inactive; RAD52 inh: inactive; RAD54 branch: inactive

How did CN(C)C(=O)c1ccc(-c2ccccc2[C@@H]2[C@@H](CO)N(C(=O)C3CCCC3)[C@H]2C#N)cc1 do in these assays?
FN deposit inh: inactive; AF4-AF9 inh: inactive; RAD52 inh: 58.0

What do the screens show for `Cc1cccc2sc(N(CCN(C)C)C(=O)c3cc(Cl)sc3Cl)nc12`?
Glyco luc inh: inactive; FN deposit inh: inactive; RAD54 branch: inactive

What do the screens show for `C[C@H]1CCCCO[C@@H](CN(C)Cc2ccc(C(=O)O)cc2)[C@@H](C)CN([C@@H](C)CO)C(=O)c2cc(NC(=O)c3ccncc3)ccc2O1`?
AF4-AF9 inh: inactive; RAD52 inh: 106; RAD54 branch: inactive

Results for COc1ccc(-c2cc(C)no2)cc1S(=O)(=O)NCCc1ccco1 ?
Glyco luc inh: inactive; FN deposit inh: inactive; AF4-AF9 inh: 25.8; RAD52 inh: inactive; RAD54 branch: inactive

How did CCC(=O)N1CC2(CN(Cc3ccccc3Cl)C2)c2c([nH]c3cc(OC)ccc23)[C@H]1CO do in these assays?
AF4-AF9 inh: 30; RAD52 inh: inactive

What do the screens show for `C[C@@H]1CN([C@H](C)CO)C(=O)c2cc(NC(=O)CCCN(C)C)ccc2O[C@H]1CN(C)Cc1ccc(-c2ccccc2)cc1`?
FN deposit inh: inactive; AF4-AF9 inh: inactive; RAD52 inh: inactive; RAD54 branch: inactive

How did COc1ccc(-c2n[nH]c3c2CN(C(=O)c2ccc(OC)c(OC)c2)CC3)cc1 do in these assays?
Glyco luc inh: 39; FN deposit inh: inactive; AF4-AF9 inh: inactive; RAD52 inh: inactive; RAD54 branch: inactive

What do the screens show for `Cc1ccc(Sc2ccc(/C=C3/C(=O)NN(c4ccccc4)C3=O)o2)cc1`?
Glyco luc inh: inactive; FN deposit inh: inactive; AF4-AF9 inh: inactive; RAD52 inh: inactive

Results for COc1ccc(NC(=O)c2ccc(CNc3c(NC4CCCCC4)c(=O)c3=O)cc2)c(OC)c1 ?
Glyco luc inh: inactive; FN deposit inh: inactive; AF4-AF9 inh: inactive; RAD52 inh: inactive; RAD54 branch: inactive

Results for CC1CCN(S(=O)(=O)c2cnc(Cl)c(Br)c2)CC1 ?
Glyco luc inh: inactive; FN deposit inh: inactive; AF4-AF9 inh: 27; RAD52 inh: inactive
